The results in this text go back to the RNAGym collection of RNA variant scans (doi:10.1126/science.aae0568).

Variants at the floor of the assay were thinned out.

First the molecules themselves.
B1: tRNA (parent)
chain: GUUCCGUUGGCGUAAUGGUAACGCGUCUCCCUCCUAAGGAGAAGACUGCGGGUUCGAGUCCCGUACGGAACG

This data set covers variants of B1. Briefly: yeast fitness relative to wild type (ratio to wild type); higher = fitter; tRNA-Arg(CCU), competitive growth, 37 C, YPD. The gist of the method: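 Amplicons of the tRNA-Arg(CCU) gene were sequenced, 100-nucleotide paired-end, from the start population and from each end population of a pooled yeast competition. The competition, in six parallel replicates, lasted 24 hours in YPD at 37°C. Fitness relative to wild type was calculated from changes in genotype frequencies. Genotypes had to have ≥ 100 starting reads, and estimates < 0.5 were set to 0.5.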
As for G10C U13C G18C C27U C33G A37G C55U U64A G68C A70U, the yeast fitness was not above 0.5. Then U2A G9A C34U C49G G52C C55U C62G, with not above 0.5; and C4U G51A, with 0.942. In the case of C34U A65C it was 0.884; in that of C60U U64A, 0.656. Then A45U C60G C66A, with not above 0.5; and C11A A40G, with 0.602; and A15C A21U C24A C33A C61U, with not above 0.5.

On to G6C U8A C22U U59C, for which the yeast fitness was not above 0.5. In the case of C24G G25A C31G A57U it was 0.532. As to G6C U7G, the yeast fitness amounted to 0.725.

Take U3G C46A A57U A69U: the yeast fitness was not above 0.5. In the case of G9A C49U A69C it was 0.85; in that of A20U C55U G67A, not above 0.5.

For U13A A45G G67U, the yeast fitness came to 0.629. Turning to C11U C22U G48C U54G C55U, the yeast fitness is not above 0.5. In the case of U8C C31G it was 0.81; in that of A14U C24G C31A A40G G44C, not above 0.5. As for C29U G48C G52A, the yeast fitness turned out to be 0.591. Then C24U U26A U28G U54G, with 0.545. With U3C C5G A14U A43G G67C, the yeast fitness is not above 0.5. For A20U U28C A40U A70U, the yeast fitness is not above 0.5. Then G10A C31A G41C, with not above 0.5.

With C29U C31U A57C C62U, the yeast fitness worked out at 0.558. As to U2G A42C U47A G63C, the yeast fitness stood at 0.55.

For C11G U47A G67A, the yeast fitness is 0.548.

On to C4G C11G C29A C30U, for which the yeast fitness was not above 0.5.

With C5A U8C C11U G18A C31A A37U G67C, the yeast fitness was not above 0.5. In the case of C5U A37U C49A G56C it was not above 0.5; in that of C29A A42G A45U G50A C60A, not above 0.5. Then A14G U16A C33A C55U, with 0.67; and C33U G52C G56C, with not above 0.5.

Take A42U A43G G52C: the yeast fitness is not above 0.5. Then U7C C31G G38C A43U C62G, with not above 0.5; and C5G G18A A20U C55G, with not above 0.5; and U3A G12C U13C C66U, with 0.664. Then A15G A65C A69U, with 0.705. With C46U G56A, the yeast fitness was 0.978. In the case of A57U A69G A70C it was not above 0.5; in that of A40G G50C A57C G58C, 0.636; in that of A36C G56C C66U, not above 0.5. Then A14U A42C U54A G67C A69U, with not above 0.5; and U32C U59G, with 0.878; and A45U A70G, with 1.09. In the case of C22G A57G A65G it was 0.624; in that of U16G C27G U54C, 0.633; in that of C22G U35C C46U C55G, not above 0.5. For A20G U54A, the yeast fitness stood at 0.681. Then C5A A14G G17C C29A C33G C34U A36U, with 0.648. Then U2G C5G C11G G56C C61G, with not above 0.5; and C22A G23A C33U A42U, with not above 0.5; and C5A, with 0.995. Take C4U G12C U28G U32C C62G: the yeast fitness was not above 0.5. Then G56C A69U, with 0.671; and C30U U54C, with 0.805; and G6A C31A A69U, with 0.506. In the case of U3G U35G A37U U47C G56C A69C it was not above 0.5. Then C24A C29U A36U C55U, with not above 0.5; and U8G C11G U32A A70C, with 0.599.

Turning to C5G C62U C66G, the yeast fitness was 0.641. Regarding U8C C34A A45C, the yeast fitness was not above 0.5. Turning to A21U A69U, the yeast fitness came to 0.686. In the case of C31G A57U it was 0.726; in that of C5G U32C, 0.946; in that of G18A C34U G39C, not above 0.5. In the case of U7G A21C G50A U64C it was not above 0.5; in that of A21C C34U G51C, not above 0.5; in that of C4U G38C G41A C61G, 0.707. Consider A21U C22G G51C, for which the yeast fitness was not above 0.5. With G6C G58C U64A, the yeast fitness worked out at 0.529. In the case of U2C G25A A42U A65C G67C it was not above 0.5. Then U13G G39C A69U, with 0.625; and A36G C46U, with 0.952; and C27G U28A, with 0.596. Then C4U C11G C34U C60A, with not above 0.5; and A15G C33G G44A C46G C66U, with not above 0.5.

On to G12A C34A A43G, for which the yeast fitness was 0.531.

For C31G C33G C49U C60G C66A, the yeast fitness was not above 0.5.

G39A C55A: the yeast fitness turned out to be 0.696.

Take G18C A40C C61U: the yeast fitness was not above 0.5. Then A36U C66A, with not above 0.5; and A42U G48A C61G C66G, with not above 0.5; and C33A A36U G41A G48A, with not above 0.5. In the case of U3A C11U A69U it was 0.627; in that of U13C A45U A57G, not above 0.5.

Take G48C A57G A69U: the yeast fitness was determined as 0.562. In the case of G50A G56A C62G A70U it was not above 0.5; in that of C5G C11G A14U A15U G56A U59G, not above 0.5; in that of C5G G17C C60U, 0.686.

Consider G25C U26G C46G C61A A70U, for which the yeast fitness is not above 0.5. Then C27A A43C C60A, with not above 0.5; and U7A U19G C60G, with not above 0.5. Then U13C A40C C66A, with 0.567. On to G10A G38C A57G, for which the yeast fitness is not above 0.5. As for C4A U13G A45U U47A, the yeast fitness was 0.616. In the case of G48C C55A it was 0.703; in that of G18A C22A C61A A65G A70U, 0.585; in that of C22A C61U, 0.864. Then G6C C31U, with 0.93; and C30G G50C, with 0.781; and A15C U35G G56C, with not above 0.5.

Turning to C5U U32C A45G C46A, the yeast fitness stood at 0.602. Then C4G G17C A37U G58A C61A, with not above 0.5. Then G23C A37C G52C C66G A69C, with 0.612; and C5U C46U, with 1.07. Then U19A C29U, with 0.76; and C4A C31U A42C, with 0.572. C31A G44C A65G: the yeast fitness came out at 0.553. For G9A C34U U59C A65C A69G, the yeast fitness was not above 0.5.

U3A A40G C55G: the yeast fitness stood at 0.813. Then U47A A69U, with 0.984. For C29A A45U U59C, the yeast fitness turned out to be 0.721. In the case of A20U A40U it was 0.654; in that of A70G, 0.999. In the case of A43G it was 0.991; in that of U3C U8C A45U, 0.721; in that of C4A U13A A14C A43U, 0.601. Then G10C C33U A36G A43G, with not above 0.5; and C4G U28C C55U, with not above 0.5. As to A37C G68A, the yeast fitness came to 0.729. Then C22U C30U A57C, with 0.528; and C29G U32G G38A U53C, with 0.566. In the case of G23C U32A C49A U54G it was not above 0.5. U16G C49U G52A G63A: the yeast fitness is 0.632. Then G9A C11G U19C G56A C60G, with 0.566. For C4U A14C U59A C60U, the yeast fitness was not above 0.5. On to A14G A45C C66U, for which the yeast fitness was determined as 0.582. In the case of C11G C29A A40U, the yeast fitness is not above 0.5. Then G9U C11A A14G C24U G41C C55G, with not above 0.5; and C34G G38C A70G, with not above 0.5. In the case of U3C C5U A37U C49U U53C it was 0.597; in that of C4U A43C C62U, 0.965. In the case of C24U U32A G38A A57U it was not above 0.5. As to A14C A45C G50A, the yeast fitness was not above 0.5. Regarding A14G G44A, the yeast fitness was determined as 0.894. As for U8A A15G C27A G67A, the yeast fitness is not above 0.5. Then U8G C11G U32A A57U C60A G68C, with not above 0.5; and C22U G25A G41C U54G C61U, with not above 0.5; and A15C G18A U19G, with not above 0.5. Then G12C C66G A69U, with not above 0.5. Then C5U U28G A42C, with not above 0.5; and C4U C30A C49U, with 0.825.

With U13A G56C A65C, the yeast fitness was not above 0.5. Take C27G U28C C62G: the yeast fitness was not above 0.5. Then C4U A20G U28C C31U G50C C55G U59C C60U G67U, with not above 0.5; and C4U C33G A36G G67A G68C, with 0.604; and C27U A36U G38C A43C C66U, with not above 0.5. Then G23C A65G, with 0.587; and C29A A40G A43G C55U C61U C66G, with not above 0.5.

On to C4U G23C U26G A36C A37U A42C A45U C60U C66U A70G, for which the yeast fitness is 0.634. A36C U47A G48C U54G: the yeast fitness came to 0.544. Then G17C C22G A42G C46A, with not above 0.5; and A20C U26C C27U G67A, with not above 0.5; and G9A A20U A21U, with not above 0.5. As to G9C G56A, the yeast fitness was determined as 0.863. Then C34A A69U, with 0.858; and C4A G17C U19C A21U C33G, with not above 0.5; and U35C A40U, with 0.856. Take U8C C11A A42G A43U C46U C62U: the yeast fitness was not above 0.5. Take C11U U16C C31U U54C: the yeast fitness was not above 0.5.

As to U26C C29G, the yeast fitness is 0.735.

As for A36G G68C A69U, the yeast fitness stood at 0.547. Consider A15C C29U, for which the yeast fitness worked out at 0.669.

U47G C66U: the yeast fitness is 0.691. Then G23A C49G, with 0.873; and U16C A37C G67A, with 0.553; and G18A U32C A65G, with 0.535.
